Assay results from paper PMC5494147 (Bioorganic & medicinal chemistry, 2017).

Tests used:
[1] = system: histone H3 (Lys9/14) acetylation in MDA-MB-231 cells; experiment: Immunoblot analysis of histone hyperacetylation; format: cell-based; conditions: MDA-MB-231, 8 h post-treatment
How it was run: (§1)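 Cells grown in DMEM with 10% FBS at 37 °C, 5% CO2; 4 × 10^5 cells seeded and incubated overnight. Treated 8 h with test compound at 0–10 μM final or 1% EtOH vehicle. Whole-cell lysates normalised by BCA; equal protein run on SDS-PAGE, transferred to PVDF, probed with anti-acetyl histone H3 antibody and β-actin, chemiluminescent detection.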

HDAC11 = conditions: ref [5]–[6], [6c]; cited from earlier work
HDAC8 = target: T1, HDAC8 (Homo sapiens, UniProt Q9BY41); conditions: compared with HDACs 1–3; ref [5]–[6], [6c]; cited from earlier work
T1 sequence (Q9BY41 1-377): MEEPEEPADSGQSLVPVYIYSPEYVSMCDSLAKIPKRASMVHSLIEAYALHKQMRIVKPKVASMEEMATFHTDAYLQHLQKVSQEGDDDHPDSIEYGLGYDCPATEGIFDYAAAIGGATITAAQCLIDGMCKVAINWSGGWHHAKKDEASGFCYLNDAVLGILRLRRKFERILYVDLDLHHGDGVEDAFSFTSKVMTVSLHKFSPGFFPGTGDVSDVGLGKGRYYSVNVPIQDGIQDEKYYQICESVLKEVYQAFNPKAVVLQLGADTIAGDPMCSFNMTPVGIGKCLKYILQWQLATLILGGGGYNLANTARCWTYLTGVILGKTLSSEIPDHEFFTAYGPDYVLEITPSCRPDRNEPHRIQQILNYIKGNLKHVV

[2] = system: histone H3 (Lys9/14) acetylation in HCT116 cells; experiment: Immunoblot analysis of histone hyperacetylation; format: cell-based; conditions: HCT116, 8 h post-treatment
How it was run: as §1

HDAC6 = target: T2, HDAC6 (Homo sapiens, UniProt Q9UBN7); conditions: relative to the strongly inhibited isoforms; ref [5]–[6], [6c]; cited from earlier work
T2 sequence (Q9UBN7 1-1215): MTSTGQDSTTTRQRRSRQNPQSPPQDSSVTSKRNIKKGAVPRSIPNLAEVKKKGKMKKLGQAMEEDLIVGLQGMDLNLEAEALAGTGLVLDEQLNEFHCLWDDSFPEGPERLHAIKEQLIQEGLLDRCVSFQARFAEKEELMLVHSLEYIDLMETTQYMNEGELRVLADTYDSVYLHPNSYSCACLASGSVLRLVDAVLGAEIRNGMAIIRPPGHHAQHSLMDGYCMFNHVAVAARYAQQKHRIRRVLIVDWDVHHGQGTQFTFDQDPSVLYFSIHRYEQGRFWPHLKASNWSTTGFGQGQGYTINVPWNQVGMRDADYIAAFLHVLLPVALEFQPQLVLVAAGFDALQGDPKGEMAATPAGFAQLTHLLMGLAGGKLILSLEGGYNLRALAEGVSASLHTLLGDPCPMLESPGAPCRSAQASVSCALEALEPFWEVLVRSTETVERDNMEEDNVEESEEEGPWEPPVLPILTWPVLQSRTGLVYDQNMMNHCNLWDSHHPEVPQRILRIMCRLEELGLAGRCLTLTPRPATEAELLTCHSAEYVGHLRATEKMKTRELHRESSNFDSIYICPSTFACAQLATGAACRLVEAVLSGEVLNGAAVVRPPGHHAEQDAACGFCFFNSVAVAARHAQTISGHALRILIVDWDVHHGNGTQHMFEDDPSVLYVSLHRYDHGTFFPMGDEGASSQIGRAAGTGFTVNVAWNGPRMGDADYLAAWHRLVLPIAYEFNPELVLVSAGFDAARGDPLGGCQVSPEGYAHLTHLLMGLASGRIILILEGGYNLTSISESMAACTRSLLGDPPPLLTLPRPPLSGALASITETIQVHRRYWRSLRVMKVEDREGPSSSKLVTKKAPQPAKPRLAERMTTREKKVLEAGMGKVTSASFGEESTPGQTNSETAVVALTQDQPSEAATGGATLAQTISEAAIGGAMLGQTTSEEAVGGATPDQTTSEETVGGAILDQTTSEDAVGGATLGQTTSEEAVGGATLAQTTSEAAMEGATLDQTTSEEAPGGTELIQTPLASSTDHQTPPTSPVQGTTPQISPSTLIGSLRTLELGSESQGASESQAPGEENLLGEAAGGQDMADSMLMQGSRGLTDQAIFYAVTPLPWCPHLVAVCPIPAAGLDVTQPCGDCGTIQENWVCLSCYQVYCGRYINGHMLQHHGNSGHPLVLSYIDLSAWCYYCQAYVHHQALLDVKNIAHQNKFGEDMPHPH

HDAC10 = target: T3, HDAC10 (Homo sapiens, UniProt Q969S8); conditions: among class II isoforms; ref [5]–[6], [6c]; cited from earlier work
T3 sequence (Q969S8 1-669): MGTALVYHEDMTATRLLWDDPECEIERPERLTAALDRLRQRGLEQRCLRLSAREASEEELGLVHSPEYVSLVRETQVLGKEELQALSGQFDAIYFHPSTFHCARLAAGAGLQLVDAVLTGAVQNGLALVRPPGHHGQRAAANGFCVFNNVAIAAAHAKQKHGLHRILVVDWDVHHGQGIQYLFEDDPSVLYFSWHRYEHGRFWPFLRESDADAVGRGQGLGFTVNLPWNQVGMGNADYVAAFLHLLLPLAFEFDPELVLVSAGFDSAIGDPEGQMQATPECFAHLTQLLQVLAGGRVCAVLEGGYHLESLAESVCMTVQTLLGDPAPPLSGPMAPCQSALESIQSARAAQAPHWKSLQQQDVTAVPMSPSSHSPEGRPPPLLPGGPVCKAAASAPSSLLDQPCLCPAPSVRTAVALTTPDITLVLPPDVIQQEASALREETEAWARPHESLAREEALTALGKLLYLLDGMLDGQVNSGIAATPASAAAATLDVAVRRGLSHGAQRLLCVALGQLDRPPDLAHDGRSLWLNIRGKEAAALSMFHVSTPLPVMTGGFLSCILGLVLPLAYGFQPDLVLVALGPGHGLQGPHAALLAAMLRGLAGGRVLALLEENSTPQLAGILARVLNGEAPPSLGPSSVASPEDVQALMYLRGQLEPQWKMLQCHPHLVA

HDAC isoform 9 = HDAC isoform 9 (Homo sapiens, UniProt Q9UKV0); experiment: HDAC enzyme inhibitory assay; format: biochemical; conditions: up to concentrations of 10 μM
HDAC isoform 4 = HDAC isoform 4 (Homo sapiens, UniProt P56524); experiment: HDAC enzyme inhibitory assay; format: biochemical; conditions: up to concentrations of 10 μM
HDAC isoform 11 = target: T4, HDAC isoform 11 (Homo sapiens, UniProt Q96DB2); experiment: HDAC enzyme inhibitory assay; format: biochemical; conditions: up to concentrations of 10 μM
T4 sequence (Q96DB2 1-347): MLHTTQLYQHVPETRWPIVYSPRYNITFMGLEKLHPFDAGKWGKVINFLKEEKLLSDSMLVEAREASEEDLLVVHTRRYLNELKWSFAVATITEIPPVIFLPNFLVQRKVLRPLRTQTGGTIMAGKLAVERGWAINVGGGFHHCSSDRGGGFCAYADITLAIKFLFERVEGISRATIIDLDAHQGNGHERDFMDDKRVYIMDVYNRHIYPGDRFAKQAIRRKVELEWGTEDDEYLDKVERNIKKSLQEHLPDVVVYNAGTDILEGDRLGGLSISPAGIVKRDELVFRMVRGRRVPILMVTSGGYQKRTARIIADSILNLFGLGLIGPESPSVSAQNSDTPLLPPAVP

HDAC isoform 7 = target: T5, HDAC isoform 7 (Homo sapiens, UniProt Q8WUI4); experiment: HDAC enzyme inhibitory assay; format: biochemical; conditions: up to concentrations of 10 μM
T5 sequence (Q8WUI4 1-952): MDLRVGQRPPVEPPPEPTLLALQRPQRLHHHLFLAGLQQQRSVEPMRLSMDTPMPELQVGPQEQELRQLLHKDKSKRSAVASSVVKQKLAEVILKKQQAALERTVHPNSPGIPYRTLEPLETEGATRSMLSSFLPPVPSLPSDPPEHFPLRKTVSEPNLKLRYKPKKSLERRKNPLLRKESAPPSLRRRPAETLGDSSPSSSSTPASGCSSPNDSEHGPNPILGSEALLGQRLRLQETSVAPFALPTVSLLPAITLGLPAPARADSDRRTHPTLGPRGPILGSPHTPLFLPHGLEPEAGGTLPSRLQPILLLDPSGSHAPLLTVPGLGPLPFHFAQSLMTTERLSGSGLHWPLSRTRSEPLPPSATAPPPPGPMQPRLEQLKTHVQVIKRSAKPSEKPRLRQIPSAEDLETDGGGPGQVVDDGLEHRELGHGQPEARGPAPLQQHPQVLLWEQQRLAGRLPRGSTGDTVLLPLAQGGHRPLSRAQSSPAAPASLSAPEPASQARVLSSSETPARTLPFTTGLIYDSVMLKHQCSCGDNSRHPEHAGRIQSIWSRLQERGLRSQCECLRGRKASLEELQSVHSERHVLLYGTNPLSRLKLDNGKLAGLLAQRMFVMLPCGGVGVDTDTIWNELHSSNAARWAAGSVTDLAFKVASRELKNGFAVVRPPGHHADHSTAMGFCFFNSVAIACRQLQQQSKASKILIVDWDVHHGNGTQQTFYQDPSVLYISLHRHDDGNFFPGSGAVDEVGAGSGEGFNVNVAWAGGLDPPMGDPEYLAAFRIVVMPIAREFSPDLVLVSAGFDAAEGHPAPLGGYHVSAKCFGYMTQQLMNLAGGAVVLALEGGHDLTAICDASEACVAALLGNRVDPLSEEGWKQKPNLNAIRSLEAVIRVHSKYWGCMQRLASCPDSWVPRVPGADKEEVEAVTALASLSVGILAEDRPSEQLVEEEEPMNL

sirtuins = experiment: HDAC enzyme inhibitory assay; format: biochemical; conditions: up to concentrations of 10 μM

Sequence of HDAC isoform 4 (P56524 whole entry, canonical isoform): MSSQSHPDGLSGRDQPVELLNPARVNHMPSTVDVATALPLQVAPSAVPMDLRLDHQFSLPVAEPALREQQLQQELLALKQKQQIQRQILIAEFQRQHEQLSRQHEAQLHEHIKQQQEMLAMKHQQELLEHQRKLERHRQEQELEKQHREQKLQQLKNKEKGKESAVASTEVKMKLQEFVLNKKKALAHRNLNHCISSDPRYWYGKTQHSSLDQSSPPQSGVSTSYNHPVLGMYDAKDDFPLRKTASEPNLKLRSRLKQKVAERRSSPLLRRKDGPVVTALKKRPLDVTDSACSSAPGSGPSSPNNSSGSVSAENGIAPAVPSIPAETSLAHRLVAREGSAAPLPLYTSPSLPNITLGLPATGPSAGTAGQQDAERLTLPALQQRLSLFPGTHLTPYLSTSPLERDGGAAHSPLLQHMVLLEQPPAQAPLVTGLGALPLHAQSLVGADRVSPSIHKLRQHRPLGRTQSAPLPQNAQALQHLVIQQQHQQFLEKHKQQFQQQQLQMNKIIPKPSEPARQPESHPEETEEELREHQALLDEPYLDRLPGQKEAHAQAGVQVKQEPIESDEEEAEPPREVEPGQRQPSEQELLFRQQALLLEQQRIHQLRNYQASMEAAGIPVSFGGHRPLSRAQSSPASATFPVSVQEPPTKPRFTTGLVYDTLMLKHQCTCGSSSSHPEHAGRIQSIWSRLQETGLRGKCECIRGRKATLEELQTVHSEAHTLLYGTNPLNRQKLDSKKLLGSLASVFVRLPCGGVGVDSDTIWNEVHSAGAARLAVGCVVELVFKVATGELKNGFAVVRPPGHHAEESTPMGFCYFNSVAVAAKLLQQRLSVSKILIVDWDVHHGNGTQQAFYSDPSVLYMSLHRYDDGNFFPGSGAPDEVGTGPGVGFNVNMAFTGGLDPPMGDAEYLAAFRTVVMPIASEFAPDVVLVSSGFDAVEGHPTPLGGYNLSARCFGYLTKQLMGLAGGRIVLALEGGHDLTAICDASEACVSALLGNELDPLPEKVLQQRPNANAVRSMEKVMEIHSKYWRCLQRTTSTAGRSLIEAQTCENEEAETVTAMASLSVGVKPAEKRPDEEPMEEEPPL
Sequence of HDAC isoform 9 (Q9UKV0 whole entry, canonical isoform): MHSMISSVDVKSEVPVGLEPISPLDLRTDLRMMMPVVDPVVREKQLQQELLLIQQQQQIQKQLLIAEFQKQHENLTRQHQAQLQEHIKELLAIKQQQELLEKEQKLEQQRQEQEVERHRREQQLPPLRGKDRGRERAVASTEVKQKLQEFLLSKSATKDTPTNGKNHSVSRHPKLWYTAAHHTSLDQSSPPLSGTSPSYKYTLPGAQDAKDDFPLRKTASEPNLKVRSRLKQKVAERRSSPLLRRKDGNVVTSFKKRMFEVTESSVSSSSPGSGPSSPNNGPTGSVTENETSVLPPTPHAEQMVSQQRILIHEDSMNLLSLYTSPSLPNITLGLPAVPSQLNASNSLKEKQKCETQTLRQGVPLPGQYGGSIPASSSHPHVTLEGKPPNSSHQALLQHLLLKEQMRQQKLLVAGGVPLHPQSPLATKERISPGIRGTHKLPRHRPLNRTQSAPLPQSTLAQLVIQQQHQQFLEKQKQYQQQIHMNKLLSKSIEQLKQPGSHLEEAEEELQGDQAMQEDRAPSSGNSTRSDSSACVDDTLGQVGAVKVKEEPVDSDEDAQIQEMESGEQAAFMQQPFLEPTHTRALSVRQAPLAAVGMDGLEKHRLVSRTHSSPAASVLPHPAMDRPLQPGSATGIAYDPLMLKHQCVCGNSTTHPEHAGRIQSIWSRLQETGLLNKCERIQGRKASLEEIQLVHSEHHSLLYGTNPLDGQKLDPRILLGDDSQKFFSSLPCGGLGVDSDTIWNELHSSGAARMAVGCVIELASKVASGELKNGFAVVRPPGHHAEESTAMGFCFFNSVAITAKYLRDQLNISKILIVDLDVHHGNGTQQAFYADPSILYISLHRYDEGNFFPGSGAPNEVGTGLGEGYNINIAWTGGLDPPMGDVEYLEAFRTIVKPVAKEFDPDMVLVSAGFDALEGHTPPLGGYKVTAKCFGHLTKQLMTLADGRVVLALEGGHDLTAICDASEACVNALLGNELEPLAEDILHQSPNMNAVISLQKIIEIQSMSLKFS

## CCCCCCCC(=O)SCC/C=C/[C@@H]1CC(=O)NCc2nc(cs2)C2=N[C@@](C)(CS2)C(=O)N[C@@H](C(C)C)C(=O)O1 [compound 5, largazole]
[1]
  histone H3 (Lys9/14) hyperacetylation: dose-dependent increase
HDAC11
  HDAC11 inhibition: strongly inhibited
HDAC8
  HDAC8 inhibition: inhibited to a much lesser extent
[2]
  histone H3 (Lys9/14) hyperacetylation: dose-dependent increase
HDAC6
  potency in vitro against HDAC6: two orders of magnitude lower potency
HDAC10
  HDAC10 activity in vitro: severely compromised

## CC(C)[C@@H]1NC(=O)[C@]2(C)CSC(=N2)c2csc(n2)CNC(=O)C[C@@H](/C=C/CCS)OC1=O [compound 6, largazole thiol]
HDAC isoform 9
  inhibitory activity against isoform 9: None of the compounds tested, including largazole thiol 6, showed any inhibitory activity
HDAC isoform 4
  inhibitory activity against isoform 4: None of the compounds tested, including largazole thiol 6, showed any inhibitory activity
HDAC isoform 11
  inhibitory activity against isoform 11: None of the compounds tested, including largazole thiol 6, showed any inhibitory activity
HDAC isoform 7
  inhibitory activity against isoform 7: None of the compounds tested, including largazole thiol 6, showed any inhibitory activity
sirtuins
  inhibitory activity against sirtuins: None of the compounds tested, including largazole thiol 6, showed any inhibitory activity

## CC(C)[C@@H]1NC(=O)[C@]2(C)CSC(=N2)c2csc(n2)CNC(=O)C[C@@H](/C=C/CCC(=O)NO)OC1=O [compound 7]
[1]
  histone H3 (Lys9/14) hyperacetylation: dose-dependent increase
[2]
  histone H3 (Lys9/14) hyperacetylation: dose-dependent increase

## CC(C)[C@@H]1NC(=O)[C@]2(C)CSC(=N2)c2csc(n2)CNC(=O)C[C@@H](/C=C/CCSCCS)OC1=O [compound 8]
[1]
  histone H3 (Lys9/14) hyperacetylation: dose-dependent increase
[2]
  histone H3 (Lys9/14) hyperacetylation: dose-dependent increase
